B1: tRNA (parent)
chain: GUUCCGUUGGCGUAAUGGUAACGCGUCUCCCUCCUAAGGAGAAGACUGCGGGUUCGAGUCCCGUACGGAACG

The values that follow come from the RNAGym collection of RNA variant scans (doi:10.1126/science.aae0568).

Variants at the floor of the assay were thinned out.

In the series the parent is B1. Briefly: yeast fitness relative to wild type (ratio to wild type); higher = fitter; tRNA-Arg(CCU), competitive growth, 37 C, YPD. Put shortly: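 Variants of the tRNA-Arg(CCU) gene were chemically synthesised with a 3% per-site mutation rate across 69 sites and placed at the native genomic locus in Saccharomyces cerevisiae. Six parallel replicates of the pooled strains were competed in YPD at 37°C for 24 hours, and gene amplicons from the start and end populations were read by 100-nucleotide paired-end sequencing. Darwinian fitness relative to wild type was derived from changes in genotype frequencies. Genotypes required ≥ 100 starting reads, and estimates < 0.5 were set to 0.5.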
For the variant GUUCCGCUGGCGUAAUGGUAACGCGUCUCCUUCCUUAGGAGACGACUGCGGGUUGGAGUCCCGUACGGAACG [U7C C31U A36U A43C C55G], the yeast fitness was found to be 0.539.

For GUUCCGCUGACGUAAUGGUAACGCGUCUCGCUCCUACGGAGAAGACUGCGGGUUCGAGUCCCGUACGGAACG [U7C G10A C30G A37C], the yeast fitness stood at 0.554.

For GUUCCGCUGGCGUAAUGGUAACGCGUCUCUCUCCUAGGGAGAAGAUUGCGGCUUCGAGUCCGGUACGGACCG [U7C C30U A37G C46U G52C C62G A70C], the yeast fitness is no more than 0.5.

For GUUCCGCUGGCGUAAUGGUAACGCGUCUGCCUCCUAAGGAGAAGCCUGCGGGUUCGAGUCCGGUCCGGAACG [U7C C29G A45C C62G A65C], the yeast fitness was no more than 0.5.

Regarding GUUCCGCUGCCGUAAUGGUAACGCGUCUCCCUCCUAAGGAGACGACUGCGGGUUCGAGUCCCGUACGGAACG [U7C G10C A43C], the yeast fitness came to 0.549.

As for GUUCCGCUGGCGUAAUGGUAACGCGUCUCCCUCCUAAGGAGAAGAAUGCGGGUUCGAGUCCCGUACGGAACG [U7C C46A], the yeast fitness came to 0.798.

In the case of GUUCCGCUGGCGUAAUGGUAACGCGUAUCCCUCCUAAGGAGAAGACUGCGGGUUCGAGUCCCGUACGGAACG [U7C C27A], the yeast fitness amounted to 0.894.

With GUUCCGCUGGCGUAAUGGUAACGCGUGUCCCUCCUAAGGAGAAGACUGCGGGUUCGAGUCCCGUACGGAACG [U7C C27G], the yeast fitness came out at 0.696.

As for GUUCCGCUGGCGUAAUGGUAACGCGUCUCCCUCGUUUGGAGAAGACUGCGGGUUCGAGUCCCGUACGGAACG [U7C C34G A36U A37U], the yeast fitness is no more than 0.5.

Take GUUCCGCUGGCGUAAUGGUAACGCGUCUCCGUCCUAAGGAAAAGACUGCGGCUUCGAGUUCGGUAGGGAACG [U7C C31G G41A G52C C60U C62G C66G]: the yeast fitness is no more than 0.5.

Consider GUUCCGCUGGCGUAAUGGUAACGCGUCUCCCUCCUAAGGAGAAGACUGUGGGUUAGAGUCCCGUACGGAACG [U7C C49U C55A], for which the yeast fitness was no more than 0.5.

As for GUUCCGCUGGCGUAAUGGUAACGCGUCUCCCUCGUAAGCAGGAGAGUGCGGGUUCGAGUCGCGUACGGAACG [U7C C34G G39C A42G C46G C61G], the yeast fitness is 0.538.

Take GUUCCGCUGGCGUAAUGGUAACGCGUUUACCUCCUAAGGAGAAGACUGCGGGUUCGACUCCCGUACGGAACG [U7C C27U C29A G58C]: the yeast fitness is no more than 0.5.

On to GUUCCGCUAGCGUAAUGGUAACGGGUCUCCCUCCUAAGGAGAAGUCUGAGGGAUCGAGUCCCGUACGGAACG [U7C G9A C24G A45U C49A U53A], for which the yeast fitness is 0.681.

Regarding GUUCCGCUGGCGUAAUGAUAAGGCGUCUCCCUCCUAAGGAGAAGACUGCGGGUUCGAGUCCUGUACGGAGCG [U7C G18A C22G C62U A70G], the yeast fitness was no more than 0.5.

Consider GUUCCGCUGGCGUAAUGGUAACGCGUCUCCCUCCUAAGGAGAAGAUUGCGGGUUCGAGUCACUUACAGAACG [U7C C46U C61A G63U G67A], for which the yeast fitness is no more than 0.5.

In the case of GUUCCGCUGGCGUAAUGAUAACGCGUCUCCAUCCUAAGGAGAAGACUGCGGGUUCCAGUCCCGUACGGAACG [U7C G18A C31A G56C], the yeast fitness was no more than 0.5.

Take GUUCCGCUGGCGUAAUGAUAAGGCGUCUCCCUCCUAAGGAGAAGACUGCGGGUUCGAGUCCCGUACGGAACG [U7C G18A C22G]: the yeast fitness is 0.586.

For the variant GUUCCGCUGGCGUAAUGGUAACGCGUUUCCCUCCUAAGGAGAAGUCUGCGGGUUCGAGUCCCGUAUGGAACG [U7C C27U A45U C66U], the yeast fitness worked out at 0.617.

As to GUUCCGCUGGCGUAAUGCUAACGCGUCUCCCUCCUAAGGAGAAGACUGCGGGUUCGAGGCCCGUACGGAACG [U7C G18C U59G], the yeast fitness is no more than 0.5.

GUUCCGCUGGCAGCAUGGUAACGCGUCUCCCUCCCAAGGAGAAGACUGUGGGUUCGAGUCCCGUACGGAACG [U7C G12A U13G A14C U35C C49U]: the yeast fitness is no more than 0.5.

Regarding GUUCCGCUGGCGUAAUGGUAACGCGUCUCCCUUCUAAGGAGAAGACUGUGGGCUCGAGUCCCGUACGGAACG [U7C C33U C49U U53C], the yeast fitness turned out to be 0.539.

GUUCCGCUGGCGUAAUGGUAACCCGUCUCCCUCCUAAGGAGAAGACUGCGGAUUCGAGUCCCGUACGGAACG [U7C G23C G52A]: the yeast fitness stood at 0.591.

Take GUUCCGCUGGCGUAAUGGUAACGCGUCUCCCUACUAAGGAGAAGACUGCGGGUUCGACUCCCGUACAGAACG [U7C C33A G58C G67A]: the yeast fitness is 0.602.

As for GUUCCGCUGGCGUAAUGGUAACGCGUCUCCCUCUUAAGGAGAAGACUGCGGGUUCGAGUCCCGUAUGGAACG [U7C C34U C66U], the yeast fitness is no more than 0.5.

On to GUUCCGCUGGCGUAAUGGUAACGCGUCUCGCUCCUAAGGAGAAGACUGCGGGUUCGACUCCCGUAUGGAACG [U7C C30G G58C C66U], for which the yeast fitness is no more than 0.5.

As to GUUCCGCUGGCGUAAUGGUAACGCGUCUCCCUCUUAAGGAGAAGACUGCGGGUUAGAGUCCCGUGCGGAACG [U7C C34U C55A A65G], the yeast fitness was no more than 0.5.

Regarding GUUCCGCUGGCGUAAUGGUAACGCGUCUCCCUGCUAAGGAGAAGACUGCGGGUUCGAGUCCCGUACGGAGCG [U7C C33G A70G], the yeast fitness came to 0.57.

Turning to GUUCCGCUGGCGUAAUGGUAACGCGUCUCCUUCCUAAGGAGAAGACUGCGGAUUCGAGUCCCGUACGGAACG [U7C C31U G52A], the yeast fitness was no more than 0.5.

Take GUUCCGCUGGCGUAAUGGUAACGCAUCACCCUCCUAAGGAGAAGACUCCGGGUUCGAGUCCCGUACGGACCG [U7C G25A U28A G48C A70C]: the yeast fitness was no more than 0.5.

Turning to GUUCCGCUGGCGUAAUGGUAACGCGUCUCCUGCCUAAGGAGAAGACUGCGGGUUCGAGUCCCGUACGGAACG [U7C C31U U32G], the yeast fitness turned out to be 0.542.

For the variant GUUCCGCUGGCGUAAUGGUAACGCGUCUCCCUCCUAAGGAGAAGACUGCGGGUUAGAGUCCCGUACGGAACG [U7C C55A], the yeast fitness stood at 0.567.

Consider GUUCCGCUGGCGUAAUGGUAACGCGUCUCCCUCCUAAGGAGAAGACUGCGGGUUGGAGUCCCGUACGGAACG [U7C C55G], for which the yeast fitness is 0.628.

GUUCCGCUGGCGUAAUGGUAACGCGUCUGCCUCCUAAGGAGAAGACUGUGGGUUCGAGUCCCGUACGGAACG [U7C C29G C49U]: the yeast fitness was 0.712.

Take GUUCCGCUGGCGUAAUGGUAACGCGUCUCCGUCUUAAGGAGAAGACUGCGGGUUUGAAUCUCGUACGCAACG [U7C C31G C34U C55U G58A C61U G68C]: the yeast fitness is no more than 0.5.

Take GUUCCGCUGGCGUAAUGGUAACGCGUAUCCCUCCUAAGGAGAAGACUGCGGGUUCGAGUCCCGGACGGAACG [U7C C27A U64G]: the yeast fitness is no more than 0.5.

As to GUUCCGCUGGCCUAAUGGUAACGCGUCUCCCACCUAAGAAGAAGACUGGGGGUUCGAGUCCCGUACGGAACG [U7C G12C U32A G39A C49G], the yeast fitness is 0.602.
